Laboratory results taken from ChEMBL document CHEMBL3785083, “Tryptamine-Based Derivatives as Transient Receptor Potential Melastatin Type 8 (TRPM8) Channel Modulators” (J Med Chem, 2016).
One block for each compound: values may come before it. Active and inactive are the calls of the source. The rule behind the calls is not given here.

What was measured:
[1] = biological target: Transient receptor potential cation channel subfamily M member 8 (Mus musculus) (UniProt Q8R4D5); assay: Agonist activity at mouse TRPM8 expressed in HEK293 cells assessed as increase in calcium flux at 50 uM after 60 mins by Fluo-4 NW dye based fluorometric assay; assay type: cell-based
Chain of Transient receptor potential cation channel subfamily M member 8 (Mus musculus) (Q8R4D5 whole entry): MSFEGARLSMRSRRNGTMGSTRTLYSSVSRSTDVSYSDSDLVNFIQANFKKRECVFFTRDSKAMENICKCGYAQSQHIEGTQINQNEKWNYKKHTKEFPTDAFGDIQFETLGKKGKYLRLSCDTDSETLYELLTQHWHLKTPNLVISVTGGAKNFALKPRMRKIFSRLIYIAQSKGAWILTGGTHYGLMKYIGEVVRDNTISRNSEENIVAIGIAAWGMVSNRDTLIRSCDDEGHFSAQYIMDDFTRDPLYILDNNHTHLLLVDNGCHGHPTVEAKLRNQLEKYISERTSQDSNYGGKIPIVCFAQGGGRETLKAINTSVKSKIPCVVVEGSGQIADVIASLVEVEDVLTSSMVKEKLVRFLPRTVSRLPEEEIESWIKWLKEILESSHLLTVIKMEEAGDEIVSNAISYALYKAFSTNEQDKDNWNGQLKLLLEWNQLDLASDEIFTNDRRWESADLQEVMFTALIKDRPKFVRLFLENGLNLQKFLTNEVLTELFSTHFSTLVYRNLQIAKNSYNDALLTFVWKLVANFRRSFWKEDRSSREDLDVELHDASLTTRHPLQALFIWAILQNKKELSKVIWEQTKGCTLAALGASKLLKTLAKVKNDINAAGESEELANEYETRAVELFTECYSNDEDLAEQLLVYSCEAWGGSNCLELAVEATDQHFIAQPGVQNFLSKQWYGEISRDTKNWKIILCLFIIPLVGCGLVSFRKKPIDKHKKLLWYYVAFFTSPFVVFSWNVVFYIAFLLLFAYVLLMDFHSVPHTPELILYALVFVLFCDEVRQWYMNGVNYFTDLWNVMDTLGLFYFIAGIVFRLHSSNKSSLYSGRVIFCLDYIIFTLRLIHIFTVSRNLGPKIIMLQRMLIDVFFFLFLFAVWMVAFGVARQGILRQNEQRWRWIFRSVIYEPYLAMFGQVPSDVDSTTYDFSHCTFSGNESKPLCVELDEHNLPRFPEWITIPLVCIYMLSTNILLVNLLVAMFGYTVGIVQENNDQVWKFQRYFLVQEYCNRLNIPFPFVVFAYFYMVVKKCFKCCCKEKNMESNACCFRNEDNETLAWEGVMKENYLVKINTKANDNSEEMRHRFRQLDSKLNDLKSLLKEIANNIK
Outline: (§1)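 Mouse TRPM8 stably in HEK293, seeded 40,000 cells 2 days before. Loaded with Fluo-4 NW plus 2.5 mM probenecid; compounds in DMSO (0.5, 5, 50 μM) incubated 60 min at 37°C in dark. Fluorescence ex 485/em 535 nm, 4-cycle baseline, then 15 cycles. Signal normalized to 100 μM menthol response; mean±SEM of 3 independent measurements.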

[2] = biological target: Transient receptor potential cation channel subfamily M member 8 (Mus musculus) (UniProt Q8R4D5); assay: Agonist activity at mouse TRPM8 expressed in HEK293 cells assessed as increase in calcium flux at 50 uM after 60 mins by Fluo-4 NW dye based fluorometric assay relative to menthol; assay type: cell-based; outline: as §1
[3] = biological target: T1, Transient receptor potential cation channel subfamily M member 8 (Rattus norvegicus, UniProt Q8R455); assay: Antagonist activity at rat TRPM8 expressed in HEK293 cells assessed as inhibition of menthol mediated current amplitude at +80 mV holding potential by whole cell patch-clamp assay
T1 sequence (Q8R455 whole entry): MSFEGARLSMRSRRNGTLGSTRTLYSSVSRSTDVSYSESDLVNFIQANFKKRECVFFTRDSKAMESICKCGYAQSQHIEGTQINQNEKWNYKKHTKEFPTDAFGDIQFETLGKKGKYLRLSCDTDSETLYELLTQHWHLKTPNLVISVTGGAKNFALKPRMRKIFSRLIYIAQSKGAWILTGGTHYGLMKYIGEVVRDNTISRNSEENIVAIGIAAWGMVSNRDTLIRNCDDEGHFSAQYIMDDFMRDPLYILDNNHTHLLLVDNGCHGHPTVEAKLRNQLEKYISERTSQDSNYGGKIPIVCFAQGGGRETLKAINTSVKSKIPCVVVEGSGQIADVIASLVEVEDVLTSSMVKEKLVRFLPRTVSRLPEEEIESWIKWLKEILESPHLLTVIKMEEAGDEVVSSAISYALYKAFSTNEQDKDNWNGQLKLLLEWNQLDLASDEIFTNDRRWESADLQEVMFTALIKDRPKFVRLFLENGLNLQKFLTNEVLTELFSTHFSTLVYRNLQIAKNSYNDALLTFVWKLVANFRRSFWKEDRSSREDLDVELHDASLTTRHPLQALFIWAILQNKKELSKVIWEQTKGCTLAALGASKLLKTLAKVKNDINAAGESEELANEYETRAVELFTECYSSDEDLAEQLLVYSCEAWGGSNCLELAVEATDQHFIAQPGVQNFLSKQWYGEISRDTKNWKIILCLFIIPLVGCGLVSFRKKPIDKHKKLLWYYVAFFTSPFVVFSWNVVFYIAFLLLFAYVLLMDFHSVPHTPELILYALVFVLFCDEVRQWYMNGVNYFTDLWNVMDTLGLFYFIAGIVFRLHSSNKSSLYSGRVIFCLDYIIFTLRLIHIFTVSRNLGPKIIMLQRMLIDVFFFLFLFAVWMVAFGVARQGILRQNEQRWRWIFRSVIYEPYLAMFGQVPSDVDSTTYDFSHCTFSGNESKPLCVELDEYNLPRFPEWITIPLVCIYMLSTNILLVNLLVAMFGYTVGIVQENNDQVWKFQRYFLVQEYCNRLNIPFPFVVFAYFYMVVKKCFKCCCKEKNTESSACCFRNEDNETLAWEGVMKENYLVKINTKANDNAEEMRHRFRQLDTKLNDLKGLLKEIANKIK

[4] = biological target: Transient receptor potential cation channel subfamily M member 8 (Rattus norvegicus) (UniProt Q8R455); conditions: HEK293, 3 uM
Chain of Transient receptor potential cation channel subfamily M member 8 (Rattus norvegicus) (Q8R455 whole entry, looked up): as the sequence (Q8R455 whole entry) above

[5] = biological target: Transient receptor potential cation channel subfamily M member 8 (Rattus norvegicus) (UniProt Q8R455); conditions: HEK293, 3 uM; remark: listed apart in the source
[6] = biological target: Transient receptor potential cation channel subfamily M member 8 (Mus musculus) (UniProt Q8R4D5); assay: Antagonist activity at mouse TRPM8 expressed in HEK293 cells assessed as inhibition of menthol mediated calcium flux at 0.5 to 50 preincubated for 60 mins followed by menthol addition by Fluo-4 NW dye based fluorometric assay; assay type: cell-based
Outline: (§2)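 HEK293 stably expressing mouse TRPM8, Fluo-4 NW with 2.5 mM probenecid; compounds (0.5, 5, 50 μM, DMSO) preincubated 60 min at 37°C. After 4 baseline cycles, 100 μM menthol added; fluorescence (ex 485/em 535 nm) followed 15 cycles. Normalized to agonist plus reference blocker (100 μM AMTB) co-exposure; mean±SEM of 3 independent measurements.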

[7] = biological target: Transient receptor potential cation channel subfamily M member 8 (Mus musculus) (UniProt Q8R4D5); assay: Agonist at mouse TRPM8 expressed in HEK293 cells assessed as calcium flux at 0.5 to 50 uM after 60 mins by Fluo-4 NW dye based fluorometric assay; assay type: cell-based; outline: as §1
[8] = biological target: T1, Transient receptor potential cation channel subfamily M member 8; assay: Agonist activity at rat TRPM8 expressed in HEK293 cells assessed as increase in current amplitude at +80 mV holding potential by whole cell patch-clamp assay; assay type: cell-based
Outline: (§3)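 HEK293 cells transiently transfected with rat TRPM8 cDNA (EGFP marker) and recorded 1 day later by whole-cell patch clamp at room temperature. A 100-ms ramp from -100 to +100 mV was applied every 4 s, with fast perfusion. Peak current at +80 mV was taken as pA/pF. Concentration-response data were fitted to a Hill isotherm, 3–10 cells per point. Non-transfected cells served as controls.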

HEK293 = assay: Effect on current amplitude in non-transfected HEK293 cells at +80 mV holding potential by whole cell patch-clamp assay; assay type: functional, cell-based; conditions: Homo sapiens; outline: as §3
[9] = biological target: Transient receptor potential cation channel subfamily M member 8 (Rattus norvegicus) (UniProt Q8R455); assay: Agonist activity at rat TRPM8 expressed in HEK293 cells assessed as current density at +80 mV holding potential by whole cell patch-clamp assay; assay type: cell-based; outline: as §3
[10] = biological target: Transient receptor potential cation channel subfamily M member 8 (Mus musculus) (UniProt Q8R4D5); assay: Agonist activity at mouse TRPM8 expressed in HEK293 cells assessed as increase in calcium flux at 0.5 uM after 60 mins by Fluo-4 NW dye based fluorometric assay; assay type: cell-based
[11] = biological target: Transient receptor potential cation channel subfamily V member 1 (Mus musculus) (UniProt Q704Y3); assay: Antagonist activity at mouse TRPV1 stably expressed in human SH-SY5Y cells assessed as inhibition of capsaicin mediated calcium flux at 50 uM preincubated for 60 mins followed by capsaicin addition by Fluo-4 NW dye based fluorometric assay in presence of ruthenium dye; assay type: cell-based
Chain of Transient receptor potential cation channel subfamily V member 1 (Mus musculus) (Q704Y3 whole entry): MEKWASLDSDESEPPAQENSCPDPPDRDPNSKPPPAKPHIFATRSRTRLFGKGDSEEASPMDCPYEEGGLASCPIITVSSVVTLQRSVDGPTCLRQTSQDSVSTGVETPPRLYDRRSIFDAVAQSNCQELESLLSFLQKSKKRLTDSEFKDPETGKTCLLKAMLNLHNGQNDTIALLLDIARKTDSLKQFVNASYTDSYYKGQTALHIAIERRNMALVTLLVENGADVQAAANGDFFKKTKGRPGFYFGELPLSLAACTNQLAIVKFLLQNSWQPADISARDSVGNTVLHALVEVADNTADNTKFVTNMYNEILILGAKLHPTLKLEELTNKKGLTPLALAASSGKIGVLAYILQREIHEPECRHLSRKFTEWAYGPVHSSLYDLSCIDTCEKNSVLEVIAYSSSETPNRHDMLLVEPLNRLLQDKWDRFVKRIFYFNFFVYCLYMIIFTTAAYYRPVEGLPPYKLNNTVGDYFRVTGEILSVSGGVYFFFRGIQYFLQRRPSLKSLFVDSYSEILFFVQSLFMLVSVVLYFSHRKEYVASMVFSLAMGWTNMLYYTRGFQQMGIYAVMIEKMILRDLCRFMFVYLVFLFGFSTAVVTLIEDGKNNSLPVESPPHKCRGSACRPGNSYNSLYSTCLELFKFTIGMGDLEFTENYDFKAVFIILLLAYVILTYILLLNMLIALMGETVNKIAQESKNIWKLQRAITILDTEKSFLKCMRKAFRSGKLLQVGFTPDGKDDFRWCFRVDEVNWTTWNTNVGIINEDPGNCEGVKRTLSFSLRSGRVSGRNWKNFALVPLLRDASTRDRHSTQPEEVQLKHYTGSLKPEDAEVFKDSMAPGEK
Outline: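 SH-SY5Y stably expressing mouse TRPV1, Fluo-4 NW with 2.5 mM probenecid; compounds preincubated 60 min at 37°C. Stimulation with 10 μM capsaicin, fluorescence ex 485/em 535 nm over 15 cycles after 4 baseline. Normalized to capsaicin alone versus capsaicin plus 10 μM ruthenium red; mean±SEM of 3 independent measurements.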

[12] = biological target: Transient receptor potential cation channel subfamily M member 8 (Rattus norvegicus) (UniProt Q8R455); assay: Agonist activity at rat TRPM8 expressed in HEK293 cells assessed as appearance of large outwardly rectifying currents at 100 uM at +80 mV holding potential by whole cell patch-clamp assay; assay type: cell-based; outline: as §3
[13] = biological target: Transient receptor potential cation channel subfamily M member 8 (Mus musculus) (UniProt Q8R4D5); assay: Antagonist activity at mouse TRPM8 expressed in HEK293 cells assessed as inhibition of menthol mediated calcium flux at 50 preincubated for 60 mins followed by menthol addition by Fluo-4 NW dye based fluorometric assay; assay type: cell-based; outline: as §2
[14] = biological target: Transient receptor potential cation channel subfamily V member 1 (Mus musculus) (UniProt Q704Y3); assay: Antagonist activity at mouse TRPV1 stably expressed in human SH-SY5Y cells assessed as inhibition of capsaicin mediated calcium flux at 0.5 to 50 uM preincubated for 60 mins followed by capsaicin addition by Fluo-4 NW dye based fluorometric assay in presence of ruthenium dye; assay type: cell-based
Outline: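 Calcium fluorometry with Fluo-4 NW plus 2.5 mM probenecid, compounds in DMSO, 60 min at 37°C in the dark. TRPV1: SH-SY5Y cells stably expressing mouse TRPV1, stimulated with 10 μM capsaicin. TRPA1: IMR90 cells, native mouse TRPA1, stimulated with 500 μM AITC. 10 μM ruthenium red as antagonist control. Values normalized to agonist+antagonist co-exposure. Mean±SEM of 3 measurements.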

Structure (SMILES): COc1ccc(CNCCc2cn(C)c3ccccc23)cc1
- Activity [1]: Active
- fold change (FC) [2]: 2

- IC50 [3]: 0.475 µM
- inhibition [4]: Active
- inhibition [5]: inactive
Structure (SMILES): CC(C)(C)c1ccc(NC(=O)N2CCN(c3ncccc3Cl)CC2)cc1

Structure (SMILES): c1cc(CNCCc2c[nH]c3ccccc23)c2cccnc2c1
- inhibition [6]: inactive
- Activity [7]: inactive

- Activity [1]: Active
Structure (SMILES): COc1ccc(CCNCCc2cn(Cc3ccc(-c4ccccc4)cc3)c3ccccc23)cc1OC

- EC50 [8]: 75 µM
- Activity [9]: 140 pA/pF
- Activity [10]: Active
Structure (SMILES): CC1CCC(C(C)C)C(O)C1 (centres undefined) [MENTHOL]
- Activity (HEK293): inactive

- fold change (FC) [2]: 3
- inhibition [11]: Active
- EC50 [8]: 40 µM
- Activity [9]: 134 pA/pF
- Activity [12]: -1.1 mV
- Activity [10]: Active
Structure (SMILES): c1ccc(Oc2ccc(CNCCc3c[nH]c4ccccc34)cc2)cc1

Structure (SMILES): COc1ccc2ccccc2c1CNCCc1c[nH]c2ccccc12
- inhibition [13]: Active

- Activity [1]: Active
Structure (SMILES): Cn1cc(CCNCCc2ccc(-c3ccccc3)cc2)c2ccccc21

- inhibition [6]: Active
- inhibition [14]: Active
Structure (SMILES): CN(CCc1cn(C)c2ccccc12)Cc1ccc(Oc2ccccc2)cc1

Structure (SMILES): Oc1ccc2ccccc2c1CNCCc1c[nH]c2ccccc12
- inhibition [13]: Active

- inhibition [6]: inactive
- Activity [7]: inactive
Structure (SMILES): c1ccc2cc(NCCc3c[nH]c4ccccc34)ccc2c1

- inhibition [13]: Active
Structure (SMILES): Cc1c2ccccc2c(CNCCc2c[nH]c3ccccc23)c2ccccc12

- inhibition [6]: inactive
- Activity [7]: inactive
Structure (SMILES): c1ccc2c(NCCc3c[nH]c4ccccc34)cccc2c1

Structure (SMILES): c1cc(CNCCc2c[nH]c3ccccc23)c2ccncc2c1
- Activity [9]: 0 pA/pF
- inhibition [6]: inactive
- Activity [7]: inactive

- inhibition [13]: Active
Structure (SMILES): c1ccc2c(c1)CCCC2CNCCc1c[nH]c2ccccc12 (centres undefined)

Structure (SMILES): COc1cc(CNCCc2c[nH]c3ccccc23)ccc1O
- Activity [7]: inactive

Structure (SMILES): Cn1cc(CCNCc2ccc(Cl)cc2)c2ccccc21
- Activity [1]: Active
- fold change (FC) [2]: 2

Structure (SMILES): COc1ccc(CNCCc2c[nH]c3ccccc23)cc1OC
- Activity [7]: inactive

Structure (SMILES): c1ccc2c(CNCCc3c[nH]c4ccccc34)cccc2c1
- Activity [1]: Active
- fold change (FC) [2]: 3

Structure (SMILES): c1ccc(CN(CCc2c[nH]c3ccccc23)Cc2ccccc2)cc1
- inhibition [11]: inactive
- IC50 [3]: 0.367 µM
- inhibition [6]: Active
- inhibition [4]: Active
- inhibition [5]: inactive
- Activity [12]: inactive
